Results from different studies.
Target: Dual specificity protein kinase CLK2 (CLK2, Homo sapiens, UniProt P49760)

| Compound | test | conditions | measurement | result |
| --- | --- | --- | --- | --- |
| COc1cc(Nc2cnc(C#N)c(O[C@H](C)CN(C)C)n2)ncc1-c1cnn(C)c1 | enzyme activity, inhibitor, radiometric | 10 µM | remaining activity | 50% |
| CCCOc1ccc([C@H]2[C@H](C(=O)O)[C@@H](c3ccc4c(c3)OCO4)CN2CC(=O)Nc2c(CC)cccc2CC)cc1 | cell-free assay, competition with immobilised ligand | 1 µM | remaining binding | 91% |
| Cn1c2c(c3ccc(Cl)c(Cl)c31)C(C#N)C1(CCCC1)NC2=O (stereo not shown) | thermal stability, DSF | 10 µM | ΔTm | 1.7 °C |
| COc1cc2ncnc(Nc3ccc(Oc4ccccc4)c(C)c3C)c2cc1OC | enzyme activity, inhibitor | 1 µM | inhibition | 3% |
| Cn1c(=O)n(-c2ccc(C(C)(C)C#N)cc2)c2c3cc(-c4cnc5ccccc5c4)ccc3ncc21 | enzyme activity, inhibitor | 10 µM | remaining activity | 53% |
| COc1cccc(CNC(=O)c2nc3scc(COCc4ccc(C(=O)O)cc4)c3c(=O)[nH]2)c1 | cell-free assay, competition with immobilised ligand | 1 µM | remaining binding | 92.4% |
| Cc1ccc(C(=O)Nc2ccc(CN3CCN(C)CC3)c(C(F)(F)F)c2)cc1C#Cc1cnc2cccnn12 | enzyme activity, inhibitor | 23.5 nM | remaining activity | 94% |
| Cc1ccc(NC(=O)c2ccc(CN3CCN(C)CC3)cc2)cc1Nc1nc(-c2cccnc2)cs1 | cell-free assay | 0.5 µM | remaining signal | 86% |
| COCCOc1nc(-c2ccc(Cl)nc2)nc2c1CN(C(=O)c1ncn3ccccc13)CC2 | cell-free assay, competition with immobilised ligand | 0.1 µM | remaining binding | 100% |
| C#Cc1cccc(Nc2ncnc3cc(OCCOC)c(OCCOC)cc23)c1 | cell-free assay | 0.5 µM | remaining signal | 93.4% |
| Cn1cnc(Br)c1C1=CN(c2ncnc3[nH]cnc23)CCS1 | enzyme activity, inhibitor, radiometric | 50 nM | inhibition | 46.1% |
| CS(=O)(=O)N1CCCC(NC(=O)[C@H](CCC2CCCCC2)NC(=O)c2ccc(CNC(=O)c3cnc4ccccn34)cc2)C1 (stereo partly shown) | cell-free assay, competition with immobilised ligand | 0.1 µM | remaining binding | 98% |
| CN(C)C1CCN(CC#Cc2nn(C3CCCC3)c3nc(NCc4ccccc4)ncc23)C1 (stereo not shown) | enzyme activity, inhibitor, FRET | 1 µM | inhibition | 11% |
| CCCCNc1ncc2c(-c3ccc(F)cc3)nn(C[C@H]3CC[C@H](N)CC3)c2n1 | target engagement in cells, inhibitor, chemoproteomics | 20 mM | inhibition | 46.4% |
| CN1CC(Oc2cnc(C#N)cc2-c2ccn3nc(NC(=O)C4CC4)cc3c2)C1 | enzyme activity, inhibitor | 1 µM | inhibition | 1% |
| COc1cc2ncnc(Nc3ccc(F)c(Cl)c3)c2cc1OCCCN1CCOCC1 | cell-free assay | 0.5 µM | remaining signal | 94.8% |
| CC(C)CC(=O)N1CCc2nc(-c3ccc(Br)cc3)nc(N(C)Cc3ccccc3)c2C1 | cell-free assay, competition with immobilised ligand | 0.1 µM | remaining binding | 100% |
| CC(C)(O)[C@H]1CC[C@H](Nc2ccc3ncc(-c4cccc(C(F)(F)F)c4)n3n2)CC1 | enzyme activity, inhibitor | 1 µM | remaining activity | 15.8% |
| CC1(C)NC(=O)c2[nH]c3c(Cl)c(Cl)ccc3c2C1C#N (stereo not shown) | thermal stability, DSF | 10 µM | ΔTm | 2.7 °C |

| Compound | test | conditions | measurement | result |
| --- | --- | --- | --- | --- |
| CCCS(=O)(=O)Nc1ccc(F)c(C(=O)c2c[nH]c3ncc(-c4ccc(Cl)cc4)cc23)c1F | enzyme activity, inhibitor | 1 µM | inhibition | < 10% |
| CS(=O)(=O)Nc1cccc(-c2csc(NC(=O)CSc3nc4nccnc4c(=O)n3CCc3ccccc3)n2)c1 | enzyme activity, inhibitor | 10 µM | inhibition | 11% |
| CC(C)(C)c1nc(-c2cccc(NS(=O)(=O)c3c(F)cccc3F)c2F)c(-c2ccnc(N)n2)s1 | enzyme activity, inhibitor, radiometric | 1 µM | remaining activity | 98% |
| CN1CCC2(CC1)NC(=O)c1c(c3ccc(Cl)c(Cl)c3n1C)C2C#N (racemic) | thermal stability, DSF | 10 µM | ΔTm | 1.9 °C |
| COc1cc(Cl)c(C(=O)N[C@@H](CN[C@H]2CC[C@@H](N)CC2)Cc2ccc(C#N)cc2)cc1-c1ccc(CN[C@H](C)c2ccc(C)cc2)o1 | enzyme activity, inhibitor | 1 µM | remaining activity | 92% |
| O=S(=O)(NC1CCC(c2cc(F)ccc2F)(S(=O)(=O)c2ccc(Cl)cc2)CC1)C(F)(F)F (stereo not shown) | cell-free assay, competition with immobilised ligand | 1 µM | remaining binding | 100% |
| CC/C(=N\NC(=O)NCc1cccc(O)c1)c1ccc(O)c(C)c1O | enzyme activity, inhibitor | 0.1 µM | inhibition | 1.6% |
| Cc1cc(NC(=O)c2cccc3cc(-c4cccc5[nH]nc(N)c45)ccc23)ccc1F | enzyme activity, inhibitor | 0.1 µM | activity vs control | 95% |
| CC(C1CC1)n1cnc2c(NCc3cccc(C(F)(F)F)c3)nc(NCCN(C)C)nc21 (stereo not shown) | enzyme activity, inhibitor | 5 µM | inhibition | > 50% |
| CCCOc1ccc(OC)c(F)c1C(=O)c1ccc(C(=O)N[C@@H]2CNC[C@H]2NC(=O)c2ccc3[nH]ncc3c2)cc1 | enzyme activity, inhibitor | 10 µM | remaining activity | 36% |
| Cc1sc(C(=O)NC2COC2)cc1-n1cc(NC(=O)Nc2c(F)cccc2Cl)cn1 | enzyme activity, inhibitor | 10 µM | remaining activity | 100% |
| Clc1ccc(Nc2nnc(Cc3ccncc3)c3ccccc23)cc1 | cell-free assay | 0.5 µM | remaining signal | 87.6% |
| FC(F)(F)Oc1cccc(-c2cnc3ccc(-c4ccncc4)nn23)c1 | enzyme activity, inhibitor, radiometric | 5 µM | activity vs control | 0.623% |
| O=C(NCc1ncc(C(F)(F)F)cc1Cl)c1ccc2c(c1)C1(CCS(=O)(=O)CC1)[C@@H](C1CC1)N2S(=O)(=O)c1ccc(F)cc1 | cell-free assay, competition with immobilised ligand | 1 µM | remaining binding | 82% |
| Cn1c2c(Cl)c(Cl)ccc2c2cn[nH]c(=O)c21 | thermal stability, DSF | 10 µM | ΔTm | 2 °C |
| CS(=O)(=O)NCC[C@H](NC(=O)c1cncc2c1cnn2-c1ccc(F)cc1)c1ccnc(S(C)(=O)=O)c1 | cell-free assay, competition with immobilised ligand | 1 µM | remaining binding | 100% |
| COc1cccc2c(NCc3ccccc3)nc(-n3c(N)nc4ccccc43)nc12 | target engagement in cells, inhibitor, chemoproteomics | 20 mM | inhibition | -12.9% |
| Cn1c2c(c3ccc(Cl)c(Cl)c31)C(C#N)C(C)(C)NC2=O (stereo not shown) | thermal stability, DSF | 10 µM | ΔTm | 3.2 °C |
